Bioassay records from PubChem.
NF-kB expr up = raises NF-kB expression in human neuronal cells; NF-kB reporter expression; stronger effect = higher value; fold change at 12.5 µM; actives 1.6% (n = 190,000); AID 1239; in the data active = fold change above about 3.3
STAT1 blocker = reduces IFN-gamma driven STAT1 reporter signal | NIH 3T3 STAT1-luciferase reporter, luminescence | inhibition, % at 5.5 µM | actives 0.35% (n = 200,000);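 active = inhibition above a set limit, the mean inhibition across all tested compounds plus 3 SD, cut at about 34% in these data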
STAT1 activator = increases IFN-gamma driven STAT1 reporter signal. NIH 3T3 STAT1-luciferase reporter, luminescence; 100% = IFN-gamma alone, no compound. activation (% of control), % at 5.5 µM. actives 2.6% (n = 200,000). AID 932;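 active = activation above the screen-wide mean activation plus 3 SD, cut at about 130% in these data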
STAT3 inh = reduces IL-6 driven STAT3 reporter signal | U3A cells, IL-6 STAT3-luciferase reporter, luminescence; host cell line lacks STAT1 | inhibition, % at 5.5 µM | actives 0.89% (n = 190,000);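 active = inhibition above the mean inhibition across all screened compounds plus 3 SD, cut at about 44% in these data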
APP 5'UTR act = activates APP 5'UTR luciferase reporter; actives 1% (n = 190,000); SH-SY5Y APP 5'UTR luciferase reporter, luminescence; zero percent = DMSO vehicle wells; activation, % at 2 µM; AID 1276;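 active = activation above a set limit, based on mean plus 3 SD of controls, cut at about 140% in these data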
STAT3 activator = increases IL-6 driven STAT3 reporter signal; U3A cells, IL-6 STAT3-luciferase reporter, luminescence; 100% = signal with IL-6 EC80 alone; activation (% of control), % at 5.6 µM; actives 0.91% (n = 190,000);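 active = activation above the screen-wide mean of compound activation plus 3 SD, cut at about 130% in these data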
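Test system: Human STAT1-deficient U3A cells with stable STAT3-luciferase reporter | Also added: Interleukin-6, 33 ng/mL | Timing: Compound pre-incubation 1 h before IL-6, then 6 h stimulation at 37 °C | Technique: Luciferase reporter luminescence | Read-out: Percent of IL-6-only median luminescence | Benchmarks: IL-6-only wells as 100% reference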
STAT1 act conf = STAT1 activation, confirmation assay | shares compounds with STAT1 activator | NIH 3T3 STAT1-luciferase reporter, IFN-gamma potentiation, luminescence; 100% = IFN-gamma EC80 alone, no compound | activation (% of control), % at 5.7 µM | actives 97% (n = 1,200);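 active = activation above a set limit carried over from the earlier primary STAT1 screen, cut at about 140% in these data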
NFkB act = activates NF-kappaB, counter-screen to STAT1 activators | shares compounds with STAT1 activator | HEK293T NF-kB luciferase reporter, TNF-alpha stimulated, luminescence; 100% = TNF-alpha with vehicle only | activation (% of control), % at 5.7 µM | actives 43% (n = 1,200) | AID 1306;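 active = activation above the mean of solvent-only control wells plus 3 SD, set per campaign, cut at about 130% in these data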;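 note: TNF-alpha given at a submaximal dose yielding about 80% of full reporter signal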
STAT3 act 2 = human STAT3 activation in STAT1 activator counter-screen; activation (% of control), % at 5.7 µM; U3A cells STAT3-luciferase reporter, IL-6, luminescence; cells lack STAT1; 100 = IL-6 alone, no compound effect; actives 46% (n = 1,200); shares compounds with STAT1 activator;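 active = activation above the solvent-only control well mean plus 3 SD, set per plate batch, cut at about 110% in these data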;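 note: higher means more STAT3 reporter activation so hits are non-selective activators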
Of the large screens only hits and unclear results are named; the others gave an inactive call (follow-up assays come after a bar, where shown). A selection: hits, their analogues and other compounds. The true share with any hit is near 4.9%.

CCCc1ccc(OC(=O)c2cccs2)cc1	none
Nc1cccc(C(=O)OCC(=O)c2ccccc2)c1	STAT1 activator 181 | STAT1 act conf 181 | NFkB act inactive | STAT3 act 2 117
CCCCn1cnc2c(sc3nc4c(cc32)CSC(C)(C)C4)c1=O	STAT1 activator 151.5, APP 5'UTR act 166.4 | STAT1 act conf 208.4 | NFkB act 134.3 | STAT3 act 2 inactive
COc1ccc(-c2csc(-c3ccc(C(=O)O)cc3)n2)cc1	NF-kB expr up 7.6, STAT1 activator 182 | STAT1 act conf 242 | NFkB act 146 | STAT3 act 2 144
Cc1ccc(NC(=O)c2ccn(C)n2)c(Br)c1	NF-kB expr up 6.95, STAT1 activator 154.7, APP 5'UTR act 142.0 | STAT1 act conf 197.7 | NFkB act inactive | STAT3 act 2 inactive
O=C(Nc1ccc(N2CCOCC2)c(Cl)c1)c1cc2ccccc2o1	STAT1 activator 170 | STAT1 act conf 179 | NFkB act inactive | STAT3 act 2 inactive
COc1ccc(N2C(=NC(C)=O)SC3CS(=O)(=O)CC32)cc1OC (configuration not stated)	none
COCCCNC(=O)c1cccn2c(=O)c3cc4ccccc4cc3nc12	none
C/C(=N\NC(=O)c1ccco1)c1ccc(NC(=O)c2cccs2)cc1	STAT1 activator 154 | STAT1 act conf inactive | NFkB act inactive | STAT3 act 2 inactive
COc1ccc2nc(Nc3ccccc3)sc2c1	NF-kB expr up 8.1, STAT1 activator 151 | STAT1 act conf 200 | NFkB act 138 | STAT3 act 2 inactive
COc1ccc(/C=C/C(=O)Nc2ccccc2)cc1OC	STAT1 activator 152 | STAT1 act conf 163 | NFkB act inactive | STAT3 act 2 inactive
CSc1ccc(/C=N/NC(=O)c2sccc2C)cc1	NF-kB expr up 4.1, STAT1 activator 192, APP 5'UTR act 219 | STAT1 act conf 249 | NFkB act inactive | STAT3 act 2 inactive
O=C(Nc1nnc(C23CC4CC(CC(C4)C2)C3)s1)c1ccco1	STAT1 activator 152 | STAT1 act conf 190 | NFkB act inactive | STAT3 act 2 120
Cc1cc(C)c2nc(-c3ccccn3)cc(C(=O)n3cccn3)c2c1	none
COC(=O)c1c(-c2ccc(C)cc2)csc1NC(=O)c1c(-c2ccccc2)noc1C	none
CCCCCCCCCCCC(=O)NC1CCS(=O)(=O)C1 (configuration not stated)	none
COc1cc(C(=O)Nc2nc3ccccc3[nH]2)cc(OC)c1OC	none
CCN(CC)C(=S)Nc1ccc(Cl)c(Cl)c1	none
COc1ccc(OC)c(/C=C/C(=O)Nc2ccc3c(c2)CCC3)c1	none
COC(=O)C1=C(C)N(CCc2c[nH]c3ccccc23)C(=O)/C1=C\N(C)C	none
CCOCCCNC(=S)N1CCN(Cc2ccc3c(c2)OCO3)CC1	none
CCOC(=O)N/C(N)=N/c1nc2ccccc2s1	NF-kB expr up 7, STAT1 activator 166, APP 5'UTR act 199 | STAT1 act conf 210 | NFkB act inactive | STAT3 act 2 inactive
Cc1cc(C(F)(F)F)c(C#N)c(SCC(=O)Nc2nc3ccccc3s2)n1	STAT1 activator 152, APP 5'UTR act 180 | STAT1 act conf 261 | NFkB act inactive | STAT3 act 2 193
N/C(=N\OC(=O)c1ccc(F)cc1)c1nonc1N	none
O=C(Nc1cccc(NC(=O)c2cccs2)c1)c1ccc2c(c1)OCCO2	none
Cn1ccc(C(=O)Nc2ccc(Br)cc2Br)n1	NF-kB expr up 7.56, STAT1 activator 168.0, APP 5'UTR act 142.7 | STAT1 act conf 199.6 | NFkB act inactive | STAT3 act 2 inactive
